What was measured:
[1] = Dissociation constant (pKa); format: physicochemical
Summary of the method: (§1)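 pKa values measured in water at 25 °C by a previously published method.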

[2] = biological target: Muscarinic acetylcholine receptor; assay: Inhibition of binding of radioactive N-propylbenzilycholine mustard ([3H]-PrBCM) to rat brain membranes; format: cell membranes, Membrane
[3] = biological target: Muscarinic acetylcholine receptor; assay: In vitro antagonistic activity against peripheral Muscarinic acetylcholine receptor in guinea pig ileum as inhibition of acetylcholine induced muscle contraction; format: functional, tissue-based
Summary of the method: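 Guinea pigs were killed by a blow to the head and exsanguinated. A 30 mm ileum segment was held isotonically in Tyrode solution at 37 °C in an organ bath. IC50 was obtained by log probit analysis.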

[4] = pKa value is determined; format: physicochemical; summary of the method: as §1

pKa [1] | IC50 [2] [µM] | IC50 [3] [µM] | pKa [4] | SMILES
7.7 | 14 | > 50 |  | C/C=C/COc1noc2c1CNCC2.Cl
7.5 | 9.6 |  |  | C=CCOc1noc2c1CNCC2.Cl
 | 6 |  | 7.6 | CCOc1noc2c1CNCC2.Cl
7 | 15 |  |  | CCN1CCc2onc(OC)c2C1.Cl
7.5 | 3.5 | 11 |  | CC(C)Oc1noc2c1CNCC2.Cl
7.5 | 32 | 48 |  | Cl.c1ccc(COc2noc3c2CNCC3)cc1
7.6 | 5.2 |  |  | CC#CCOc1noc2c1CNCC2.Cl
7.6 | 10 | 35 |  | CCCOc1noc2c1CNCC2.Cl
7.6 | 5.8 |  |  | C#CCOc1noc2c1CNCC2.Cl
6.6 | 2.4 |  |  | CCOc1noc2c1CN(C)CC2.Cl
7.7 | > 50 | 49 |  | CC(C)COc1noc2c1CNCC2.Cl
6.6 | 27 |  |  | COc1noc2c1CN(C)CC2.Cl
6.1 | > 50 | > 50 |  | COc1noc2c1CN(Cc1ccccc1)CC2.Cl
7.6 | 13 | 22 |  | C=C(Br)COc1noc2c1CNCC2.Cl
 | 45 |  | 7.5 | COc1noc2c1CNCC2.Cl
7.6 | 15 | > 50 |  | CCCCOc1noc2c1CNCC2.Cl

SMILES | pKa [1] | IC50 [2] [µM] | IC50 [3] [µM] | pKa [4]
COC(=O)C1=CCCNC1 [NORARECOLINE] | 8.7 | 30 |  | 
COC(=O)C1=CCCN(C)C1 [ARECOLINE] | 7.8 |  |  | 
